Assay results published in ChEMBL document CHEMBL3352181, “Novel phenyl and pyridyl substituted derivatives of isoindolines: Synthesis, antitumor activity and DNA binding features” (Eur J Med Chem, 2014).
pIC50: −log10 of the molar value. The source made the active and inactive calls. The calls are words filed in the database; no cut-off is given here.

Columns and labels:
[1] = system: HepG2; assay: Induction of cell cycle arrest on human HepG2 cells assessed as accumulation at subG1 phase at 10 uM after 24 hrs by propidium iodide staining based flow cytometry (reference value: 4.8 +/- 0.6%); format: functional
Method in brief: (§1)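 HepG2 or SW620 cells were seeded at 25000 per well. After 24 h they were treated, then harvested 24 or 48 h later. Attached cells were trypsinized, pooled with floating cells, PBS-washed and fixed in 70% ethanol. Cells were stained with PI 1 µg/mL plus RNase A 0.2 µg/mL, and 10 000 events were acquired by flow cytometry. Phase percentages come from DNA histograms, in duplicate, with ANOVA at p < 0.05.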

[2] = system: HepG2; assay: Induction of cell cycle arrest on human HepG2 cells assessed as accumulation at subG1 phase at 25 uM after 24 hrs by propidium iodide staining based flow cytometry (reference value: 4.8 +/- 0.6%); format: functional; method in brief: as §1
[3] = system: HepG2; assay: Induction of cell cycle arrest on human HepG2 cells assessed as accumulation at G1 phase at 10 uM after 24 hrs by propidium iodide staining based flow cytometry (reference value: 61.4 +/- 2.0%); format: functional
[4] = system: HepG2; assay: Induction of cell cycle arrest on human HepG2 cells assessed as accumulation at G1 phase at 25 uM after 24 hrs by propidium iodide staining based flow cytometry (reference value: 61.4 +/- 2.0%); format: functional
[5] = system: HepG2; assay: Induction of cell cycle arrest on human HepG2 cells assessed as accumulation at S phase at 10 uM after 24 hrs by propidium iodide staining based flow cytometry (reference value: 12.0 +/- 10.2%); format: functional
[6] = system: HepG2; assay: Induction of cell cycle arrest on human HepG2 cells assessed as accumulation at S phase at 25 uM after 24 hrs by propidium iodide staining based flow cytometry (reference value: 12.0 +/- 10.2%); format: functional; method in brief: as §1
[7] = system: HepG2; assay: Induction of cell cycle arrest on human HepG2 cells assessed as accumulation at G2/M phase at 10 uM after 24 hrs by propidium iodide staining based flow cytometry (reference value: 26.6 +/- 12.2%); format: functional
[8] = system: HepG2; assay: Induction of cell cycle arrest on human HepG2 cells assessed as accumulation at G2/M phase at 25 uM after 24 hrs by propidium iodide staining based flow cytometry (reference value: 26.6 +/- 12.2%); format: functional
[9] = system: HepG2; assay: Induction of cell cycle arrest on human HepG2 cells assessed as accumulation at subG1 phase at 10 uM after 48 hrs by propidium iodide staining based flow cytometry (reference value: 1.9%); format: functional; method in brief: as §1
[10] = system: HepG2; assay: Induction of cell cycle arrest on human HepG2 cells assessed as accumulation at subG1 phase at 25 uM after 48 hrs by propidium iodide staining based flow cytometry (reference value: 1.9%); format: functional; method in brief: as §1
[11] = system: HepG2; assay: Induction of cell cycle arrest on human HepG2 cells assessed as accumulation at G1 phase at 10 uM after 48 hrs by propidium iodide staining based flow cytometry (reference value: 62.1 +/- 4.9%); format: functional
[12] = system: HepG2; assay: Induction of cell cycle arrest on human HepG2 cells assessed as accumulation at G1 phase at 25 uM after 48 hrs by propidium iodide staining based flow cytometry (reference value: 62.1 +/- 4.9%); format: functional
[13] = system: HepG2; assay: Induction of cell cycle arrest on human HepG2 cells assessed as accumulation at S phase at 10 uM after 48 hrs by propidium iodide staining based flow cytometry (reference value: 6.8 +/- 5.3%); format: functional
[14] = system: HepG2; assay: Induction of cell cycle arrest on human HepG2 cells assessed as accumulation at S phase at 25 uM after 48 hrs by propidium iodide staining based flow cytometry (reference value: 6.8 +/- 5.3%); format: functional; method in brief: as §1
[15] = system: HepG2; assay: Induction of cell cycle arrest on human HepG2 cells assessed as accumulation at G2/M phase at 10 uM after 48 hrs by propidium iodide staining based flow cytometry (reference value: 31.1 +/- 0.4%); format: functional
[16] = system: HepG2; assay: Induction of cell cycle arrest on human HepG2 cells assessed as accumulation at G2/M phase at 25 uM after 48 hrs by propidium iodide staining based flow cytometry (reference value: 31.1 +/- 0.4%); format: functional
[17] = system: HepG2; assay: Induction of apoptosis in human HepG2 cells assessed as enlarged cells level at 25 uM after 24 hrs by Annexin V-Fluos staining based fluorescent microscopy; format: functional, cell-based
Method in brief: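 Cells seeded on chamber slides at 4000 per well and treated 24 h (HepG2 at 25 or 50 µM; SW620 at 50 µM). Incubated 15 min with Annexin V-Fluos reagent plus propidium iodide, washed in PBS, and examined by fluorescence microscopy for morphology and labelling.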

[18] = target: T1, DNA topoisomerase 1 (Homo sapiens) (UniProt P11387); assay: Inhibition of human topoisomerase 1 assessed as topoisomerase poison activity by measuring generation of open circular DNA using supercoiled pUC19 DNA at 5 to 50 uM by agarose gel electrophoresis
T1 sequence (whole entry): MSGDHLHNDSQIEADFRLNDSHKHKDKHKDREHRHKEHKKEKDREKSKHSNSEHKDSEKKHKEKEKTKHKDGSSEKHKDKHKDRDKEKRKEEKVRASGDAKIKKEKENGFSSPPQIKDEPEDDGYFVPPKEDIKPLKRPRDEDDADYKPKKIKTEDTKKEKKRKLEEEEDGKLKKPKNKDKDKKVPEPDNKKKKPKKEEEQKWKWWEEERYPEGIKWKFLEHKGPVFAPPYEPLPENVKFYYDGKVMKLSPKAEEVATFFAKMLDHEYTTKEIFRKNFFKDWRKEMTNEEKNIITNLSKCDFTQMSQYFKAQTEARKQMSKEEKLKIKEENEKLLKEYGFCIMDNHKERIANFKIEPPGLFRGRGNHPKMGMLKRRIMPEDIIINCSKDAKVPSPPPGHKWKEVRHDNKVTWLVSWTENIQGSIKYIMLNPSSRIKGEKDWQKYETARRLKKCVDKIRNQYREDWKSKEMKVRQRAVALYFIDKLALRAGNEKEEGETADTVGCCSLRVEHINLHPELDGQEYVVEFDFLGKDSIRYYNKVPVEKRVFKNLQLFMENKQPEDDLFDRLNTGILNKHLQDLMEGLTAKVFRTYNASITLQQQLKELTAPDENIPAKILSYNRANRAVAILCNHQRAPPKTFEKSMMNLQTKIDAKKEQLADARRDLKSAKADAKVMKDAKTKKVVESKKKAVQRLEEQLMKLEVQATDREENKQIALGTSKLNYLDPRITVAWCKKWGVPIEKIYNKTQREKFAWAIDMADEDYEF
Method in brief: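 Supercoiled pUC19 plasmid was incubated with human topoisomerase I and graded compound concentrations. Reactions were stopped with SDS and proteinase K. DNA forms were resolved on 1% agarose in TBE (2 h, 120 V), post-stained with ethidium bromide and photographed under UV. Poisoning was read as appearance of nicked DNA, with camptothecin as the positive control.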

[19] = system: MCF7; assay: Antiproliferative activity against human MCF7 cells assessed as inhibition of cell proliferation after 72 hrs by MTT assay; format: functional, cell-based; conditions: for pIC50: Homo sapiens, MCF7, 72 h
Method in brief: (§2)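 Cells grown as monolayers in DMEM with 10% FBS, 2 mM L-glutamine, penicillin/streptomycin, 37 °C, 5% CO2. Seeded at 5000/well on day 0. Compounds added after 24 h as five serial dilutions (0,01 to 100 µM), DMSO ≤0.1%, then 72 h. MTT read-out converted to percentage growth. IC50 by linear regression; quadruplicates in three experiments.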

[20] = (§3) Antiproliferative activity against human SW620 cells assessed as inhibition of cell proliferation after 72 hrs by MTT assay; format: functional, cell-based, SW-620; conditions: Homo sapiens, SW-620, 72 h; method in brief: as §2
[21] = system: SW-620; assay: as §3; format: functional, cell-based; method in brief: as §2
[22] = system: HepG2; assay: Antiproliferative activity against human HepG2 cells assessed as inhibition of cell proliferation after 72 hrs by MTT assay; format: functional, cell-based; conditions: for pIC50: HepG2, 72 h; method in brief: as §2
[23] = system: BJ; assay: Antiproliferative activity against human BJ cells assessed as inhibition of cell proliferation after 72 hrs by MTT assay; format: cell-based; conditions: 72 h; method in brief: as §2
[24] = system: HeLa; assay: Antiproliferative activity against human HeLa cells assessed as inhibition of cell proliferation after 72 hrs by MTT assay; format: functional, cell-based; conditions: for pIC50: Homo sapiens, HeLa, 72 h; method in brief: as §2
[25] = system: Calf thymus DNA; assay: Binding affinity to calf thymus DNA assessed as change in melting temperature at drug/ base pair ratio of 0.25 by spectrophotometry; format: nucleic-acid assay; conditions: Bos taurus
Method in brief: (§4)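 CT-DNA absorbance followed at 260 nm from 20 to 100 °C, rising 1 °C per min, in BPE buffer, with or without compound at drug/base-pair ratio 0.25 or 0.5. Tm taken as midpoint of the hyperchromic transition from first-derivative plots. ΔTm is Tm with compound minus Tm of DNA alone.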

[26] = system: Calf thymus DNA; assay: Binding affinity to calf thymus DNA assessed as change in melting temperature at drug/ base pair ratio of 0.5 by spectrophotometry; format: nucleic-acid assay; conditions: Bos taurus; method in brief: as §4
[27] = system: Calf thymus DNA; assay: Binding affinity to calf thymus DNA at 50 uM circular dichroism spectroscopy; format: nucleic-acid assay; conditions: Bos taurus
Method in brief: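 CD spectra recorded from 480 to 230 nm, 10 mm path, 20 °C, in BPE buffer. CT-DNA (50 µM) incubated with compound rising from 1 to 60 µM or to 80 µM. Compound without DNA served as the control for intrinsic CD.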

[28] = system: Nucleic Acid; assay: Induction of DNA intercalation in supercoiled pUC19 DNA in presence of human topoisomerase 1 assessed as effect on topoisomerase 1-mediated DNA relaxation at 50 uM by agarose gel electrophoresis; format: nucleic-acid assay; conditions: Escherichia coli
Method in brief: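 Supercoiled pUC19 incubated with human topoisomerase I and graded compound concentrations. Stopped with SDS/proteinase K. DNA forms resolved on 1% agarose in TBE, 2 h at 120 V, stained post-run with ethidium bromide and viewed under UV. Camptothecin was the topo I poison control.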

[29] = Binding affinity to pBluescript 265 bp DNA fragment (unknown origin) assessed binding to AT-rich AATT sequence at 1 to 25 uM incubated for 15 mins by DNase-1 foot printing assay
Method in brief: (§5)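 265 bp EcoRI/PvuII fragment of pBluescript, 3'-end labelled with α[32P]-dATP, incubated with compound (up to 50 µM) for 15 min at 37 °C, then mildly digested with DNase I. Run on 8% denaturing polyacrylamide/8 M urea gels and imaged by phosphor screen. Base positions assigned against a DMS/piperidine G-track.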

[30] = Binding affinity to pBluescript 265 bp DNA fragment (unknown origin) assessed binding to AT-rich ATTA sequence at 1 to 25 uM incubated for 15 mins by DNase-1 foot printing assay; method in brief: as §5
[31] = Binding affinity to pBluescript 265 bp DNA fragment (unknown origin) assessed binding to ACAA sequence at 1 to 25 uM incubated for 15 mins by DNase-1 foot printing assay; method in brief: as §5
[32] = Binding affinity to pBluescript 265 bp DNA fragment (unknown origin) assessed binding to TTGT) sequence at 1 to 25 uM incubated for 15 mins by DNase-1 foot printing assay; method in brief: as §5
[33] = Antiproliferative activity against human WI38 cells assessed as inhibition of cell proliferation after 72 hrs by MTT assay; format: cell-based, WI-38; method in brief: as §2

With `N#Cc1ccc(/N=C2\c3ccccc3CN2c2ccc(C#N)cc2)cc1` the Activity [1] was 13.3%, the Activity [2] was 15.7% and the Activity [3] was 54.1%. For the same compound, the Activity [4] was 45.9%, the Activity [5] was 26.7% and the Activity [6] was 16.8%. The Activity [7] was 19.2%, the Activity [8] was 37.3% and the Activity [9] was 5.2%. For the same compound, the Activity [10] was 5.7%, the Activity [11] was 0% and the Activity [12] was 0%. The Activity [13] was 0%, the Activity [14] was 0% and the Activity [15] was 100%. For the same compound, the Activity [16] was 100%, the Activity [17] was “Active” and the inhibition [18] was “inactive”. For the same compound, the inhibition [19] was “Dose-dependent effect”, the pIC50 [19] was 4.34 and the pIC50 [20] was 4.11. For the same compound, the inhibition [21] was “Dose-dependent effect”, the inhibition [22] was “Dose-dependent effect” and the pIC50 [22] was 5.33. The pIC50 ([23]; Homo sapiens, BJ) was 4.12, the “inhibition (INH)” value ([23]; human, bj) was “Dose-dependent effect” and the inhibition [24] was “Dose-dependent effect”. It also gave a pIC50 [24] of 4.30.
In the case of `CC(C)NC(=N)c1ccc(/N=C2\c3ccccc3CN2c2ccc(C(=N)NC(C)C)cc2)cc1.Cl`, the ΔTm [25] was 6.3 °C, the ΔTm [26] was 11.3 °C and the Activity [27] was “Active”. The Activity [28] was “inactive”, the inhibition [18] was “inactive” and the Activity [29] was “Active”. For the same compound, the Activity [30] was “Active”, the Activity [31] was “Active” and the Activity [32] was “Active”. For the same compound, the pIC50 ([33]; Homo sapiens, WI-38, 72 h) was 4.27, the “inhibition (INH)” value ([33]; human, wi-38, 72 h) was “Dose-dependent effect” and the inhibition [19] was “Dose-dependent effect”. For the same compound, the pIC50 [19] was 4.27, the pIC50 [20] was less than 4.00 and the inhibition [21] was “Dose-dependent effect”. The inhibition [22] was “Dose-dependent effect”, the pIC50 [22] was 4.21 and the inhibition [24] was “Dose-dependent effect”. For the same compound, the pIC50 [24] was less than 4.00.
